We go through 35 molecules from ChEMBL document CHEMBL1128488, “4-Diazinyl- and 4-pyridinylimidazoles: potent angiotensin II antagonists. A study of their activity and computational characterization” (J Med Chem, 1995).

In test [1] the target is T1, Angiotensin II receptor (AT-1) type-1 (Rattus norvegicus, UniProt P29089+P25095).
T1 sequence (P29089 whole entry): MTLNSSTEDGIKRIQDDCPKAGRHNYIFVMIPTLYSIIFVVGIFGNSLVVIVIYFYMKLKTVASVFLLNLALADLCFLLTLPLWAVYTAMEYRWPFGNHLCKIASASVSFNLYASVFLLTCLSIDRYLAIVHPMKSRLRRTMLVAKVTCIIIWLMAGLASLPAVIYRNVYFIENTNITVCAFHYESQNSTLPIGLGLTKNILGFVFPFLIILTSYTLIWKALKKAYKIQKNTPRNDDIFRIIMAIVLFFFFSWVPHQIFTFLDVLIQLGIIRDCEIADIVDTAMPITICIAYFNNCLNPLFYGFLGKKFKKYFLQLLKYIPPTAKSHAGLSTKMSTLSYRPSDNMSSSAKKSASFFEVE
T1 sequence (P25095 whole entry): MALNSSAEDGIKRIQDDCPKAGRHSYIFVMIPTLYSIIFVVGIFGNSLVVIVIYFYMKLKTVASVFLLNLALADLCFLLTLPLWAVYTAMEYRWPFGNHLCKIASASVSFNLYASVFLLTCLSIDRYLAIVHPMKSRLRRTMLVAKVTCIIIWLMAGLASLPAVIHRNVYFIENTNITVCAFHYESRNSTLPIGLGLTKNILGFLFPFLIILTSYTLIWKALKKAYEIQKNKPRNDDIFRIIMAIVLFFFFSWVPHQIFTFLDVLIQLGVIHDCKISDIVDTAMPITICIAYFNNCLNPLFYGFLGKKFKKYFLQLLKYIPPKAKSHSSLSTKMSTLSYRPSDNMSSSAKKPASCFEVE
The test can be described thus: Inhibition of [3H]angiotensin II binding to rat adrenal cortex membrane containing angiotensin II receptor, type 1. Format: tissue-based.

Test [2] has as its system Rattus norvegicus. In words: In vivo concentration inhibiting angiotensin II (A II) induced pressor response in conscious normotensive rats 30 mins after oral administration of 2 uM/kg. Format: functional. The method in brief:
(§1)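 Male Sprague-Dawley rats (280–340 g), premedicated ip with fentanyl/fluanisone and anesthetized with pentobarbital iv during preparation, then tested conscious. Vehicle or compound given orally by stomach tube at 2 μmol kg−1. A II bolus injections every 15 min for the first hour, then every 30 min, over 4 h.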

Test [3] concerns Rattus norvegicus. In words: In vivo concentration inhibiting angiotensin II (A II) induced pressor response in conscious normotensive rats 15 mins after oral administration of 2 uM/kg. Format: functional. In outline: as §1

Structures are written as SMILES.

Regarding `CCCCc1nc(-c2nc(C)ccc2OC)cn1Cc1ccc(-c2ccccc2-c2nn[nH]n2)cc1`, the Ki in test [1] is 250 nM.

In test [1], `CCCCc1nc(-c2cnc[n+]([O-])c2)cn1Cc1ccc(-c2ccccc2-c2nn[nH]n2)cc1` came in with a Ki of 25 nM.

For `CCCCc1nc(-c2nccc[n+]2[O-])cn1Cc1ccc(-c2ccccc2-c2nn[nH]n2)cc1`, the inhibition constant Ki in test [1] is recorded as 61 nM.

`CCCCc1nc(-c2c(C(=O)OC)ccc[n+]2[O-])cn1Cc1ccc(-c2ccccc2-c2nn[nH]n2)cc1` came in with a Ki in test [1] of 29 nM.

As to `CCCCc1nc(-c2cccnc2C(=O)OC)cn1Cc1ccc(-c2ccccc2-c2nn[nH]n2)cc1`, the Ki in test [1] is on record as 45 nM.

`CCCCc1nc(-c2cccc(C(=O)OC)n2)cn1Cc1ccc(-c2ccccc2-c2nn[nH]n2)cc1`: the Ki in test [1] worked out at 19 nM. In the test with Rattus norvegicus [2], the Inhibition is listed as -23%.

For the molecule `CCCCc1nc(-c2ccc(C)n[n+]2[O-])cn1Cc1ccc(-c2ccccc2-c2nn[nH]n2)cc1`, the Ki in test [1] is on record as 44 nM. Further, the Inhibition in the test with Rattus norvegicus [2] is -35%.

Turning to `CCCCc1nc(-c2cc(C(=O)OC)c[n+]([O-])c2)cn1Cc1ccc(-c2ccccc2-c2nn[nH]n2)cc1`, the Ki in test [1] worked out at 41 nM.

In turn, `CCCCc1nc(-c2nc(C)cnc2C)cn1Cc1ccc(-c2ccccc2-c2nn[nH]n2)cc1` returned a Ki in test [1] of 77 nM. Moreover, the Inhibition with Rattus norvegicus [2] is reported as -18%.

On to `CCCCc1nc(Cl)c(CO)n1Cc1ccc(-c2ccccc2-c2nnn[nH]2)cc1` [LOSARTAN], for which, in the test with Rattus norvegicus [2], the Inhibition was -33%.

Consider `CCCCc1nc(-c2ncccn2)cn1Cc1ccc(-c2ccccc2-c2nn[nH]n2)cc1`, for which the Ki in test [1] is 59 nM.

In test [1], `CCCCc1nc(-c2cncnc2)cn1Cc1ccc(-c2ccccc2-c2nn[nH]n2)cc1` registered a Ki of 42 nM.

In test [1], `CCCCc1nc(-c2cnc(C(=O)OC)nc2C)cn1Cc1ccc(-c2ccccc2-c2nn[nH]n2)cc1` came in with a Ki of 70 nM.

Consider `CCCCc1nc(-c2c(C)ncc(C)[n+]2[O-])cn1Cc1ccc(-c2ccccc2-c2nn[nH]n2)cc1`, for which, in test [1], the inhibition constant (Ki) is 2.5 nM. Further, the Inhibition in the test on Rattus norvegicus [2] is -44%.

As for `CCCCc1nc(-c2c(C(=O)OC)ccc(C)[n+]2[O-])cn1Cc1ccc(-c2ccccc2-c2nn[nH]n2)cc1`, in test [1], the Ki turned out to be 4.5 nM. Besides, the Inhibition with Rattus norvegicus [2] was -55%.

In the case of `CCCCc1nc(-c2nc(C)c[n+]([O-])c2C)cn1Cc1ccc(-c2ccccc2-c2nn[nH]n2)cc1`, the Ki in test [1] was 4.4 nM. Also, the Inhibition with Rattus norvegicus [2] is on record as -21%.

For `CCCCc1nc(-c2cncc[n+]2[O-])cn1Cc1ccc(-c2ccccc2-c2nn[nH]n2)cc1`, the Ki in test [1] was determined as 243 nM.

For `CCCCc1nc(-c2cccc(OC)n2)cn1Cc1ccc(-c2ccccc2-c2nn[nH]n2)cc1`, the Ki in test [1] is on record as 25 nM. Also, in the test on Rattus norvegicus [3], the Inhibition is -11%.

Turning to `CCCCc1nc(-c2cnccn2)cn1Cc1ccc(-c2ccccc2-c2nn[nH]n2)cc1`, the inhibitory constant (Ki) in test [1] was determined as 40 nM.

In turn, `CCCCc1nc(-c2cnccc2C(=O)OC)cn1Cc1ccc(-c2ccccc2-c2nn[nH]n2)cc1` yielded a Ki in test [1] of 67 nM.

`CCCCc1nc(-c2c(C(=O)OC)c(C)cc(C)[n+]2[O-])cn1Cc1ccc(-c2ccccc2-c2nn[nH]n2)cc1` came in with a Ki in test [1] of 9.1 nM. In the test on Rattus norvegicus [2], the Inhibition is -29%.

On to `CCCCc1nc(-c2ccc(C(=O)OC)cn2)cn1Cc1ccc(-c2ccccc2-c2nn[nH]n2)cc1`, for which the Ki in test [1] was found to be 12 nM. For the same molecule, in the test on Rattus norvegicus [2], the Inhibition is -33%.

For the molecule `CCCCc1nc(-c2ccc(C(=O)OC)c[n+]2[O-])cn1Cc1ccc(-c2ccccc2-c2nn[nH]n2)cc1`, the inhibitory constant (Ki) in test [1] is 27 nM.

Take `CCCCc1nc(-c2nccnc2C(=O)OC)cn1Cc1ccc(-c2ccccc2-c2nn[nH]n2)cc1`: in test [1], the Ki is listed as 90 nM.

Turning to `CCCCc1nc(-c2cncc(C(=O)OC)c2)cn1Cc1ccc(-c2ccccc2-c2nn[nH]n2)cc1`, in test [1], the Ki was determined as 30 nM.

In the case of `CCCCc1nc(-c2c(OC)ccc(C)[n+]2[O-])cn1Cc1ccc(-c2ccccc2-c2nn[nH]n2)cc1`, the Ki in test [1] was 38 nM. Also, the Inhibition with Rattus norvegicus [2] was -22%.

`CCCCc1nc(-c2ccc(C)[n+]([O-])n2)cn1Cc1ccc(-c2ccccc2-c2nn[nH]n2)cc1` registered a Ki in test [1] of 40 nM. The Inhibition in the test on Rattus norvegicus [2] was -27%.

Consider `CCCCc1nc(-c2ncccc2C(=O)OC)cn1Cc1ccc(-c2ccccc2-c2nn[nH]n2)cc1`, for which, in test [1], the Ki came out at 40 nM.

As to `CCCCc1nc(-c2ccc(C(=O)OC)[n+]([O-])n2)cn1Cc1ccc(-c2ccccc2-c2nn[nH]n2)cc1`, the Ki in test [1] is reported as 54 nM.

Turning to `CCCCc1nc(-c2ccc(C(=O)OC)nn2)cn1Cc1ccc(-c2ccccc2-c2nn[nH]n2)cc1`, the Ki in test [1] was determined as 8.8 nM. Besides, in the test on Rattus norvegicus [2], the Inhibition is -9.3%.

In test [1], `CCCCc1nc(-c2ccc(C)nn2)cn1Cc1ccc(-c2ccccc2-c2nn[nH]n2)cc1` registered a Ki of 12 nM. In addition, the Inhibition in the test on Rattus norvegicus [3] was -30%.

With `CCCCc1nc(-c2nc(C)ccc2C(=O)OC)cn1Cc1ccc(-c2ccccc2-c2nn[nH]n2)cc1`, the Ki in test [1] amounted to 32 nM.

`CCCCc1nc(-c2nc(C)cc(C)c2C(=O)OC)cn1Cc1ccc(-c2ccccc2-c2nn[nH]n2)cc1` had a Ki in test [1] of 53 nM.

`CCCCc1nc(-c2cc(C(=O)OC)cc(C)[n+]2[O-])cn1Cc1ccc(-c2ccccc2-c2nn[nH]n2)cc1`: the Ki in test [1] stood at 180 nM.

For the molecule `CCCCc1nc(-c2ncccc2OC)cn1Cc1ccc(-c2ccccc2-c2nn[nH]n2)cc1`, the Ki in test [1] was 290 nM.

In general, Ki refers to a dissociation constant, usually derived from enzyme kinetics or from competition with a known ligand. The low end stands for tighter binding, the high end for weaker binding. By Inhibition is commonly meant the drop in the measured response relative to a control, in per cent.
